The values that follow come from PMC3089497 (The Journal of Biological Chemistry, 2011).

One test addresses p97 ATPase (Mus musculus, UniProt Q01853). Kind of test: p97 ATPase assay. Type of test: biochemical.
Test [1] relates to Ub^G76V-GFP. Kind of test: cells. Type of test: cell-based, human. The following applies: for IC50: Homo sapiens, read-out: IC50 Ub^G76V-GFP.
The test system of test [2] is Luc-ODC. Kind of test: Luc-ODC reporter degradation assay. The following applies: for IC50: Homo sapiens, read-out: IC50 Luc-ODC. The class given is cell-based, human.
For test [3], the system named is ODD-Luc. Briefly: ODD-Luc reporter degradation assay. Type of test: cell-based, human. To be noted: for IC50: Homo sapiens, read-out: IC50 ODD-Luc.
The test system of test [4] is Ub^G76V-GFP. Kind of test: Ub^G76V-GFP reporter accumulation assay. To be noted: for Score in Ub^G76V-GFP accumulation screen: rescreen of 160 kinase inhibitors. Type of test: cell-based, human. Summed up: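 Dual-reporter HeLa cells expressing UbG76V-GFP were seeded at 5000 per well and grown 16 h. They were exposed to DMSO, MG132 or test compound in modified DMEM (no phenol red, folic acid, riboflavin or vitamin B12) for 2–3 h. Two GFP images per well (100-ms exposure) were taken by automated microscopy. Mean GFP intensity per cell area was averaged over about 500 cells, background-corrected using reporter-free cells, and normalized to DMSO-treated cells.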

A further test deals with C522A-p97 (Mus musculus, UniProt Q01853, C522A). Kind of test: In vitro ATPase assay of C522A-p97. The class given is biochemical. The following applies: compared with wild-type p97. Summed up:
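The C522A p97 mutant was made by site-directed mutagenesis of the wild-type p97 plasmid. It was assayed for in vitro ATPase activity beside wild-type p97, and inhibition was read from titration curves of test compound.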

A further test has as its system TCRα-GFP. Briefly: ERAD reporter TCRα-GFP degradation in HEK293 cells. To be noted: 5 or 10 μM, 2 h CHX chase. Type of test: cell-based, human. Summed up: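 HEK293 cells stably expressing the ERAD reporter TCRα-GFP were pretreated with MG132 and washed. They were then incubated with CHX plus test compound for 2 h before harvest, and reporter levels were assessed by immunoblotting.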

Test [5] deals with ODD-Luc. Briefly: ODD-Luc reporter accumulation assay. The class given is cell-based, human. To be noted: 7.5 μM for 2 h, relative to DMSO. Summed up: (§1)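 HeLa cells stably expressing UbG76V-GFP were lentivirally transduced with ODD-Luc or Luc-ODC and kept under puromycin (2.5 μg/ml). Cells were seeded at 5000 per well and grown 16 h. They were treated 2–3 h in modified DMEM (no phenol red, folic acid, riboflavin or vitamin B12) containing DMSO, MG132 or test compound. d-Luciferin (1 mg/ml in PBS, stock) was added, followed by 5 min shaking at room temperature. Luminescence was read with […] integration and normalized to DMSO.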

For test [6], the system named is Luc-ODC. Kind of test: Luc-ODC reporter accumulation assay. Type of test: cell-based, human. To be noted: 30 μM for 2.5 h, relative to DMSO. Summed up:
as §1

Setting [7] is: read-out: IC50 p97 ATPase, in vitro, WT p97, triplicate, ± S.D.
Where [8] appears, read: IC50 p97 ATPase, in vitro, WT p97, triplicate, ± S.D.

Several values for one entry are separate records, joined by “and”; a condition that tells them apart may be missing. Identical values can stand only once. Like-named read-outs stand apart in the source and are kept apart here. Peptide text beside a SMILES is read from it. * marks the point of attachment. Cbz = O=C(OCc1ccccc1)*

Chain of p97 ATPase (Q01853 whole entry): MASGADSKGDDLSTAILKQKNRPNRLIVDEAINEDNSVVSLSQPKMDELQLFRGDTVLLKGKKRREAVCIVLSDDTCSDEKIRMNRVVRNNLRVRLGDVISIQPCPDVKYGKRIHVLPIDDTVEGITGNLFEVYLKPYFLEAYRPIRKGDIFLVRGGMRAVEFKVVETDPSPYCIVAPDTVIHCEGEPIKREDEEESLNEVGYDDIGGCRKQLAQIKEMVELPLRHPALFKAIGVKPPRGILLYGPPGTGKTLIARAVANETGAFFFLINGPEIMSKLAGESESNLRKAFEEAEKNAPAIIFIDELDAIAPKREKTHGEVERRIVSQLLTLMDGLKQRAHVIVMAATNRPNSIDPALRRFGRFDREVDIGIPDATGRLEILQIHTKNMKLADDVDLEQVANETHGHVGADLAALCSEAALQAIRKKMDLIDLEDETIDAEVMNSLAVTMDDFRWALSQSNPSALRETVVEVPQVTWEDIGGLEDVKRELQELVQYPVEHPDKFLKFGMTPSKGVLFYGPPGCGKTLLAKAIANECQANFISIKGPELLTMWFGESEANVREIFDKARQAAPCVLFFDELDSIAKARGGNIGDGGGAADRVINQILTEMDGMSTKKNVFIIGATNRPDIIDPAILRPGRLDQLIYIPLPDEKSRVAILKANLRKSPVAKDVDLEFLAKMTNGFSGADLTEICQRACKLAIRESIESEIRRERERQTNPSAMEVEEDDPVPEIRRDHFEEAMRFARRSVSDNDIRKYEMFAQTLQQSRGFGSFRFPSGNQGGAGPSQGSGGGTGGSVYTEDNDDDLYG
Chain of C522A-p97 (Q01853 whole entry C522A): as the sequence (Q01853 whole entry) above, with C522A counted along it

As for `CC[n+]1c(/C=C/N(C)c2ccccc2)n(-c2ccccc2)c2ccc(-c3nc4ccccc4s3)cc21` [Compound 1, Akt inhibitor IV], the IC50 on p97 ATPase (setting [7]) amounted to 12 ± 5 µM.
Still for that read-out and setting: the same measure for `O=c1[nH]c2ccccc2n1C1CCN(Cc2ccc(-c3nc4cc5[nH]cnc5cc4nc3-c3ccccc3)cc2)CC1` [Compound 2, Akt inhibitor VIII]: 43 ± 4 µM.
Turning to `CCN(CC)CCCCN1c2ccccc2Oc2ccc(Cl)cc21` [Compound 3, Akt inhibitor X], the IC50 in the test with Ub^G76V-GFP [1] is 16 ± 9 µM; in the test with Luc-ODC [2], 11 ± 5 µM; in the test on ODD-Luc [3], 14 ± 11 µM; on p97 ATPase it was more than 50 µM. For the same molecule, in the test with Ub^G76V-GFP [4], the “Score in Ub^G76V-GFP accumulation screen” value is reported as “did not score as positives”.
Consider `O=C1c2ccccc2-c2nc3nnnn3nc21` [Compound 4, PDK1/Akt/Flt], for which the IC50 at p97 ATPase (setting [7]) is more than 50 µM.
Regarding `COc1ccc2c(c[n+](C)c3c4cc5c(cc4ccc23)OCO5)c1OC` [Compound 5, Chelerythrine chloride], the IC50 with Ub^G76V-GFP [1] stood at 2.2 ± 1 µM; with Luc-ODC [2], 1.9 ± 0.7 µM; in the test on ODD-Luc [3] it was 3.4 ± 0.2 µM; against p97 ATPase (setting [8]) it was 24 ± 11 µM.
`CO[C@H]1[C@@H](OC)C[C@H](C)[C@@H](OC)C2=CC(=O)C=C(NC(=O)/C(C)=C/C=C\[C@H](OC)[C@@H](OC(N)=O)/C(C)=C/[C@@H]1C)C2=O` [Compound 6, Herbimycin A, Streptomyces sp.]: the IC50 in the test on Ub^G76V-GFP [1] is 2.8 ± 1.6 µM; in the test on Luc-ODC [2], more than 30 µM; in the test with ODD-Luc [3] it was 5 ± 2 µM; at p97 ATPase (setting [8]), more than 50 µM. For the same molecule, the “Effect on Luc-ODC degradation (in words)” value with Luc-ODC [2] is on record as “very little activity”.
As for `O=[N+]([O-])C=Cc1ccc2c(c1)OCO2` [Compound 7, 3,4-methylenedioxy-β-nitrostyrene], the “Activity toward C522A-p97 ATPase (in words)” value at C522A-p97 was “poor activity”. Besides, in the test with Ub^G76V-GFP [1] (1.7 μM), the “Stabilization of Ub^G76V-GFP” value came out at 2 fold. Besides, the “Stabilization of Ub^G76V-GFP (in words)” value in the test on Ub^G76V-GFP [1] (7.5 μM) was “almost complete stabilization”. Besides, the IC50 with Ub^G76V-GFP [1] is 1.6 ± 0.4 µM; with Luc-ODC [2], more than 30 µM; with ODD-Luc [3], 5.9 ± 1.5 µM; against p97 ATPase (setting [8]) it was ≤ 10 µM and 1.7 µM. Also, the “IC50 for p97-dependent versus p97-independent reporters” value in the test with Ub^G76V-GFP [1] (fold lower, Ub^G76V-GFP vs ODD-Luc) stood at 3.5 fold. Also, in the test with Luc-ODC [2], the “Effect on Luc-ODC degradation (in words)” value is on record as “very little activity”. The “Degradation of TCRα-GFP” value with TCRα-GFP is “potently blocked”. Besides, the “Accumulation of Ub^G76V-GFP” value with Ub^G76V-GFP [4] (7.5 or 30 μM, 3 h) is listed as less than 2 fold. Further, the “Score in Ub^G76V-GFP accumulation screen” value with Ub^G76V-GFP [4] was “did not score as positives”.
Turning to `CN[C@@H]1C[C@H]2O[C@@](C)([C@@H]1OC)n1c3ccccc3c3c4c(c5c6ccccc6n2c5c31)C(=O)NC4` [Compound 8, Staurosporine, Streptomyces sp.], the IC50 at p97 ATPase (setting [7]) was more than 50 µM.
On the same count and under the same terms, the same measure for `Cc1ccc(S(=O)(=O)/C=C/C#N)cc1` [Compound 9, BAY 11-7082]: 12 ± 1 µM.
Regarding `CCn1cnc2c(Nc3cccc(Cl)c3)nc(N[C@@H]3CCCC[C@@H]3N)nc21` [Compound 10, Cdk1 Inhibitor, CGP74514A], the IC50 on p97 ATPase (setting [7]) came to 17 ± 3 µM.
Still for that read-out and setting: then `Cc1ccc(NC2=CC(=O)c3sc(C)nc3C2=O)cc1` [Compound 11, Cdk4 inhibitor III], with 13 ± 0.5 µM.
In the case of `O=C1c2ccccc2-[n+]2ccc3c([nH]c4ccccc43)c21` [Compound 12, Fascaplysin], the IC50 was 0.9 ± 0.1 µM with Ub^G76V-GFP [1], more than 30 µM in the test on Luc-ODC [2], 6.9 ± 1.9 µM in the test with ODD-Luc [3] and more than 50 µM at p97 ATPase (setting [8]). Moreover, the “Effect on Luc-ODC degradation (in words)” value with Luc-ODC [2] was “very little activity”.
With `Cn1nc2c3c(cccc31)C(=O)c1ccccc1-2` [Compound 14, JNK inhibitor, negative control], the IC50 at p97 ATPase (setting [7]) is more than 50 µM.
Turning to `COC(=O)[C@@]1(O)C[C@H]2O[C@]1(C)n1c3ccccc3c3c4c(c5c6ccccc6n2c5c31)C(=O)NC4` [Compound 15, K-252a, Nocardiopsis sp.], the IC50 at p97 ATPase (setting [7]) worked out at 26 ± 2 µM.
On the same count and under the same terms, the same measure for `O=C1NC(=O)c2cc(Nc3ccc(F)cc3)c(Nc3ccc(F)cc3)cc21` [Compound 16, PKCbII/EGFR inhibitor]: more than 50 µM.
On to `N#Cc1cnc2cnc(NCc3cccnc3)cc2c1Nc1ccc(F)c(Cl)c1` [Compound 17, Tpl2 kinase inhibitor], for which the IC50 on p97 ATPase (setting [7]) is more than 50 µM.
Consider `O=C(O)C=Cc1ccc2c(c1)OCO2` [Compound 18, 3,4-Methylenedioxycinnamic acid], for which the “Effect on Ub^G76V-GFP degradation (in words)” value with Ub^G76V-GFP [1] is “greatly diminished activity”.
With `CC(C)C[C@@H](C=O)NC(=O)[C@H](CC(C)C)NC(=O)[C@H](CC(C)C)NC(=O)OCc1ccccc1` [MG132] (Cbz-Leu-Leu-Leu-aldehyde), in the test with ODD-Luc [5], the ODD-Luc reporter accumulation was approximately 20 fold. Moreover, in the test on Luc-ODC [2] (fold higher), the “IC50 with Luc-ODC reporter relative to Ub^G76V-GFP and ODD-Luc reporters” value is given as approximately 3 fold. Also, the “Ub^G76V-GFP reporter accumulation” value in the test on Ub^G76V-GFP [4] (7.5 μM for 2 h, relative to DMSO) was approximately 20 fold. Further, in the test with Luc-ODC [6], the Luc-ODC reporter accumulation was 1.6 fold.
For `NS(=O)(=O)OC[C@@H]1C[C@@H](n2ccc3c(N[C@H]4CCc5ccccc54)ncnc32)C[C@@H]1O` [MLN4924], the “Effect on Ub^G76V-GFP degradation (in words)” value in the test with Ub^G76V-GFP [1] was “had no effect”. The “Effect on Luc-ODC degradation (in words)” value in the test on Luc-ODC [2] was “had no effect”. For the same molecule, in the test on ODD-Luc [3], the “Effect on ODD-Luc degradation (in words)” value was “strong stabilization”.
